Compounds with a hit are over-represented: about 1.8% of the library has one in this group of screens.
TDP2 inh: blocks human TDP2 phosphodiesterase activity; recombinant TDP2, T5PNP hydrolysis, p-nitrophenol absorbance 415 nm; inhibition, % at 12.8 µM; O95551; 370,000 compounds, 0.34% hits;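 active means inhibition above the mean of all tested compounds plus 3 SD, set per campaign, cut at about 25% in these data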;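 further: 0% = DMSO with enzyme and 100% = buffer with substrate but no TDP2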
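Incubation: 2 h at 37 °C; Test system: recombinant human TDP2; Quantity: enzyme 120 nM; Read-out basis: percent inhibition; Medium: 50 mM Tris-HCl pH 7.5 with Mg2+, KCl, DTT, BSA; Repeats: single replicate; Compound: 12.8 µM single point, 1% DMSO; Signal: epi absorbance; Reagent: 5 mM T5PNP chromogenic substrate; Benchmarks: no-enzyme high, DMSO-plus-enzyme low.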
UHRF1 binding: UHRF1 methyl-DNA binding inhibition. Q96T88. UHRF1 binding to methylated oligo, TR-FRET. inhibition, % at 4.4 µM. 370,000 compounds, 0.75% hits; in the data active means inhibition above about 21%;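 further: UHRF1 SRA domain binding a hemimethylated CpG hairpin DNA probe; 0% = median of test compound wells and 100% = reference inhibitor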
Casp6 inh: blocks human caspase-6 cleavage activity | purified caspase-6, Z-VEID-R110 cleavage fluorescence | P55212 | 350,000 compounds, 0.53% hits | inhibition, % at 12.5 µM;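 active means mean inhibition across replicates at least about 35%, with every replicate also reaching that limit, limit read from the data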;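 further: 0% = median of neutral control wells and 100% = no fluorescence left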
MBD2 DNA inh: blocks human MBD2 binding to methylated DNA; Q9UBB5; TR-FRET, MBD2 binding to methylated oligonucleotide; inhibition, % at 4.4 µM; 370,000 compounds, 0.31% hits; in the data active means inhibition above about 13%
NSD2 inh: inhibitors of human histone methyltransferase NSD2; O96028; NSD2 peptide methylation, AlphaScreen, 120 min; inhibition, % at 12.5 µM; 310,000 compounds, 0.54% hits; AID 743445; in the data active means inhibition above about 50%
LEDGF integ inh: blocks HIV-1 LEDGF/p75-dependent DNA integration; 370,000 compounds, 0.64% hits; inhibition, % at 3.7 µM; TR-FRET IN-LEDGF/p75 DNA integration, Eu/Cy5;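 active means inhibition above the screen-wide mean plus 3 SD, cut at about 13% in these data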;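 further: signal is the Cy5 over europium emission ratio at 671 and 618 nm; 0% = plate median of compound wells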
* marks the source's active call; other numbers are inactive results; . = no result shown.

SMILES | TDP2 inh | UHRF1 binding | Casp6 inh | MBD2 DNA inh | NSD2 inh | LEDGF integ inh
C[C@@H]1CN([C@@H](C)CO)C(=O)c2cc(NS(C)(=O)=O)ccc2O[C@@H]1CN(C)Cc1ccc(Cl)c(Cl)c1 | . | . | 1 | . | . | .
CCNS(=O)(=O)c1ccc(NC(=O)Nc2ccccc2OC)cc1 | 1 | 23* | . | 6 | 2 | 6
Cc1cccc(-c2ccc(NC(=O)C3CCN(CC4CC4)CC3)cc2)c1 | 4 | -2 | -9 | 4 | 1 | 0
O=C(O)c1c2c(nc3ccc(Cl)cc13)CCC2 | -5 | 3 | 50* | -7 | 5 | 4
Cc1cccc(C)c1NC(=O)C1(NC(=O)Cn2cccc([N+](=O)[O-])c2=O)CCCCC1 | -3 | 24* | -1 | 3 | -2 | -3
NC(=O)N/N=C/c1ccc(N2CCOCC2)s1 | -6 | -7 | 2 | -1 | 3 | -2
O=C(NNC(=O)c1ccc([N+](=O)[O-])cc1)c1ccc(NS(=O)(=O)c2cccs2)cc1 | 0 | 1 | 0 | 1 | 21 | 7
S=C(NCCc1ccccc1)N1CCCC1 | 0 | 27* | 1 | 2 | -3 | 4
CN(C(=S)NC(=O)c1ccccc1)c1c(N)n(Cc2ccccc2)c(=O)[nH]c1=O | 5 | 0 | -1 | 1 | -1 | 0
O=C(Nc1ccc(C(=O)O)cc1)/C(=C\c1ccco1)NC(=O)c1ccccc1 | -3 | 1 | -1 | 2 | 13 | 6
CC(=O)C1C(c2ccc(C)cc2)c2c(n[nH]c2C)CC1(C)O (stereo not drawn) | 4 | 23* | . | 7 | -2 | 2
O=C(O)CSCCc1ccccn1 | 6 | 21* | . | 10 | 0 | 2
CCCc1nc2ccc(Cl)cn2c1Cc1ccccc1OC | -19 | 18 | -7 | 5 | . | 4
CCOc1ccc(S(=O)(=O)NCc2cccnc2)cc1 | 4 | -2 | -2 | -5 | -3 | 7
CCN(CC)CCNC(=O)c1cc2c(-c3cccc(OC)c3)nn(C)c2s1 | 13 | 7 | -3 | 6 | 30 | -2
O=C(NNC(=O)c1sccc1-n1cccc1)c1cccs1 | 4 | 1 | 3 | -3 | 0 | 1
O=C1N/C(=C/c2cccn2-c2ccc(F)cc2)C(=O)N1Cc1ccccc1F | -12 | -1 | . | -5 | 0 | -2
COc1cccc(C#Cc2ccc3c(c2)O[C@@H](CN(C)C(=O)c2ccccn2)[C@@H](C)CN([C@H](C)CO)S3(=O)=O)c1 | 6 | 22* | 0 | 3 | . | -1
COc1cc(/C=N/NC(=O)c2cc(O)cc(O)c2)ccc1OC(=O)c1ccccc1 | 11 | 28* | 34 | 10 | 2 | 9
CN1CC2([N+](=O)[O-])CC=C(OCCO)C([N+](=O)[O-])(C1)C2 (stereo not drawn) | -2 | 3 | 39* | -2 | -2 | -6
Nc1ccc(-c2nc3ccc(N)cc3s2)cc1 | 8 | -8 | -2 | -1 | . | -2
CCCCN(CC)c1nc(N)c2c(N)nc(OCC)cc2c1C#N | -10 | 38* | . | -4 | 22 | -1
N[C@@H]1CC[C@@H](CCn2cc(C3CCCCC3)nn2)O[C@H]1CO | . | . | -1 | . | . | .
O=C(CC1CC1)N1CC(=O)N2[C@@H](CO)[C@@H](c3ccc(-c4ccccc4)cc3)[C@@H]2C1 | . | . | 0 | . | . | .
COc1ccc(CN=C(N)N=C(N)N)cc1Cl | 2 | -1 | 56* | 1 | -8 | -5
CCCCNCC(O)(c1ccc(Cl)cc1)c1ccc(Cl)cc1 | 3 | 57* | -4 | 2 | -13 | -2
Cc1noc(C)c1NC(=O)Nc1cccc2c1O[C@@H](CN(C)C(=O)Nc1ccccc1)[C@@H](C)CN([C@H](C)CO)C2=O | . | . | -2 | . | . | .
N/C(Cc1cccc2ccccc12)=N\OC(=O)c1ccccc1F | 10 | -8 | 41* | -11 | 0 | 4

Bioassay records from PubChem BioAssay.
